KCNK3 block: human KCNK3 channel inhibitors, primary screen, CHO cells, FluxOR thallium flux, B-score | Potassium channel subfamily K member 3 (Homo sapiens), O14649 | FluxOR fluorescence; active compounds read low | B-score at 10 µM | 340,000 compounds, 0.84% hits;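 active means B-score under library mean minus 4 SD, starting fluorescence ratio at most library mean plus 5 SD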;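 further: more negative B-score means stronger inhibition of thallium flux through KCNK3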
KCNQ1 pot: potentiators or activators of KCNQ1 channel, primary screen, cell-based, thallium flux, high-throughput | CHO-K1 KCNQ1, thallium flux FluxOR fluorescence; active compounds read high | B-score at 10 µM | 310,000 compounds, 0.35% hits;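 active means fluorescence ratio B-score, a plate-corrected score, at least three library SD, with initial intensity B-score within 5 SD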
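System: CHO-K1 cells stably expressing KCNQ1 / Medium: assay buffer for compound exposure, DMSO matched across wells / Reagent: thallium- and potassium-containing depolarizing buffer / Compound: one concentration, matched DMSO / Incubation: 20 min compound pretreatment at room temperature / Measured by: kinetic FluxOR fluorescence, 10 s baseline plus 110 s post-stimulus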
KCNQ1 inh: inhibitors of human KCNQ1 channel, primary screen, cell-based, thallium flux, high-throughput | Potassium voltage-gated channel subfamily KQT member 1 (Homo sapiens), P51787 | CHO-K1 KCNQ1, FluxOR thallium flux fluorescence; active compounds read high | B-score at 10 µM | 310,000 compounds, 1.3% hits;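 active means compounds whose thallium flux B-score, printed positive for inhibition, exceeds three library SD while starting fluorescence stays within three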;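 further: channel opened by potassium depolarization with thallium stimulus after 20 min compound exposure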
KCNK9 block: KCNK9 potassium channel inhibitors, primary screen, HEK293 cells, thallium flux; 310,000 compounds, 1.2% hits; FluxOR thallium flux fluorescence; active compounds read low; B-score at 10 µM;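 active means ratio B-score over 3 SD below the library mean, with starting fluorescence within 5 SD of its mean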;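 further: negative B-score means less thallium flux so channel inhibition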
hERG rescue: hERG rescue from dofetilide block, primary screen, cell-based, CHO-hERG, FluxOR thallium flux, dofetilide IC70; 310,000 compounds, 0.51% hits; Voltage-gated inwardly rectifying potassium channel KCNH2 (Homo sapiens), Q12809; dofetilide IC70 present; activation (rescue from dofetilide block), less the hit threshold, % at 10 µM; AID 1511, 2009;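 active means activation above the mean of controls blocked by dofetilide plus 5 SD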;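 further: thallium influx through hERG after potassium depolarization seen as dye fluorescence rise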
KCNQ1 block val: KCNQ1 potassium channel inhibitors, confirmation, cell-based, Tl flux, duplicate; 1,600 compounds, 93% hits; inhibition, % at 10 µM; KCNQ1 cell line, FluxOR thallium flux fluorescence; shares compounds with KCNQ1 inh;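 active means primary screen active, with duplicate mean exceeding buffer control mean plus 3 SD of buffer wells, cut at about 28% in these data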;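 further: 0% = buffer control ratio and 100% = XE991 inhibitor control ratio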
CHO Tl flux: thallium flux effects in parental CHO cells, counter-screen for KCNQ1 inhibitor project, cell-based, Tl flux. fluorescence ratio (Tl flux) at 10 µM. 1,600 compounds, 21% hits. shares compounds with KCNQ1 inh. parental CHO-K1, FluxOR thallium flux fluorescence ratio; active compounds read low; zero means no signal rise above baseline;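 active means mean of duplicate thallium-flux fluorescence ratios in parental host cells more than 5 SD below the buffer control mean, cut at about 0.38 in these data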;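 further: ratio is peak minus minimum fluorescence divided by baseline fluorescence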
KCNQ1 ephys val: KCNQ1 channel inhibitors, confirmation, orthogonal assay, cell-based, automated electrophysiology; shares compounds with KCNQ1 inh; KCNQ1-CHO cells, automated patch clamp current; calls only at 10 µM; 490 compounds, 20% hits;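 active means KCNQ1 current drop exceeding 3 SD of negative control wells, seen in both duplicate runs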;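 further: steady state current during a 2 s step from -80 to +40 mV; negative values mean current inhibition and positive values mean potentiation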
KCNQ2 spec: KCNQ2 channel inhibition, selectivity assay for KCNQ1 inhibitor project, cell-based | AID 651746, 2012 | 1,600 compounds, 71% hits | KCNQ2 cells, FluxOR thallium flux fluorescence | inhibition, % at 10 µM | shares compounds with KCNQ1 inh;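 active means mean percent inhibition of the KCNQ2 thallium signal more than 5 SD above the buffer-only control wells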;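 further: KCNQ2 expressed in CHO cells; 0% = buffer control wells and 100% = XE-991 inhibitor control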
KCNQ1-KCNE1 inh: KCNQ1/KCNE1 channel inhibition, selectivity assay for KCNQ1 inhibitor project, CHO-K1 cells, thallium flux, FluxOR; shares compounds with KCNQ1 inh; AID 652147, 2013; 1,600 compounds, 77% hits; FluxOR thallium flux fluorescence; inhibition, % at 10 µM;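 active means mean percent inhibition of duplicate wells above the buffer-only control mean plus 3 SD of those controls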;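 further: 0% = buffer only wells and 100% = XE-991 inhibitor control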
KCNK9 block conf: KCNK9 potassium channel inhibitors, confirmation, HEK293 cells, thallium flux, duplicate; shares compounds with KCNK9 block; AID 492992, 2010; inhibition, % at 10 µM; 4,900 compounds, 43% hits; FluxOR thallium flux fluorescence;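 active means thallium signal inhibited by more than 5 SD of the compound-free buffer control wells, on both duplicate plates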;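 further: 0% = assay buffer control wells without compound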
Kir21 sel: mouse Kir2.1 channel inhibition, confirmation, selectivity assay for KCNK9 modulator project, cell-based, HEK293, thallium flux; shares compounds with KCNK9 block; 4,900 compounds, 4% hits; inhibition, % at 10 µM; Kir2.1 cells, FluxOR thallium flux fluorescence;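 active means thallium signal drop more than 5 SD beyond the mean of the no-compound control wells, seen in both duplicate plates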;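 further: signal is fluorescence rise after thallium addition divided by baseline fluorescence; plate controls were assay buffer only for no effect and full block by chlorpromazine control for full effect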
Target sequence (P35561 whole entry, looked up): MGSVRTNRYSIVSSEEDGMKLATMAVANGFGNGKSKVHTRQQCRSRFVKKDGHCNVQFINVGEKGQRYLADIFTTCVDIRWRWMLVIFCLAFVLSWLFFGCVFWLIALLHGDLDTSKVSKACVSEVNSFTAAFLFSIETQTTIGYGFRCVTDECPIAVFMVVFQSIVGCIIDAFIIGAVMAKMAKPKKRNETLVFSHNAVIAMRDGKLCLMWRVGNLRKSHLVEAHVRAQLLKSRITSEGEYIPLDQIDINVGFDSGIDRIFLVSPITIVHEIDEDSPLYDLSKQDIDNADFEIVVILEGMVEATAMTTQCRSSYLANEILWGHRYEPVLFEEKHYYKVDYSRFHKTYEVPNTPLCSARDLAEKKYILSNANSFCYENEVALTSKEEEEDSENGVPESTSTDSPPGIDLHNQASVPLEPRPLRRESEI
KCNK9 uninduced: thallium flux in non-induced HEK293 cells, confirmation, counter-screen for KCNK9 inhibitor project, cell-based, second counter screen, non-induced KCNK9-HEK293 | shares compounds with KCNK9 block | FluxOR thallium flux | inhibition, % at 10 µM | 4,900 compounds, 40% hits;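 active means thallium signal drop beyond 5 SD of the untreated control mean, on both duplicate plates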;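 further: plate controls were buffer only IC0 wells for no effect and SID17386958 at its maximal inhibitory level for full effect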
KCNK3 inh conf: retest of human KCNK3 channel inhibitors, confirmation, CHO cells, FluxOR thallium flux, triplicate; shares compounds with KCNK3 block; FluxOR fluorescence; 0% buffer, 100% carvedilol maximal block; ratio percent of control, % at 10 µM; 2,400 compounds, 99% hits; AID 651638, 2012;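 active means ratio percent of control, averaged over triplicates, above buffer control mean plus 5 SD, cut at about 64% in these data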;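 further: ratio is the fluorescence rise from min to max over baseline after thallium stimulus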
KCNK3 noninduced: thallium flux inhibition in non-induced cells, primary screen, counter-screen for KCNK3 inhibitor project, cell-based, non-induced KCNK3 line, FluxOR thallium, triplicate. thallium flux ratio (lower = more inhibition) at 10 µM. shares compounds with KCNK3 block. 2,400 compounds, 40% hits. non-induced KCNK3 parental cells; active compounds read low;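 active means thallium flux ratio, averaged over three wells, more than 5 SD below the buffer control mean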;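 further: host cells are CHO cells without KCNK3 induction; ratio is peak minus trough fluorescence over baseline then normalized to buffer controls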
Starred values were filed as active, the others as inactive; i = inactive; . = no result shown; + = active, no number. This is a sample that favours compounds with a hit; in the whole collection about 3.1% have one here.

SMILES | KCNK3 block | KCNQ1 pot | KCNQ1 inh | KCNK9 block | hERG rescue | KCNK9 block conf | Kir21 sel | KCNK9 uninduced | others
O=C(NCc1ccccc1)c1cccn(Cc2cccc(Cl)c2)c1=O | i | i | i | -11.1* | -8.2 | 57.0%* | i | 30.5%*
C/C(=N\N1CCCCCC1)c1c(O)n(-c2ccc(C)cc2)c(=O)[nH]c1=O | i | i | i | i | -2.5 | . | . | .
O=C(Nc1ccccc1)c1cccn(Cc2ccccc2)c1=O | i | i | i | i | -10.6 | . | . | .
Cc1nn(CCC#N)c2c1P(=S)(N1CCCC1)OC(c1ccc(F)cc1)=N2 (stereo unspecified) | i | i | i | i | -8.0 | i | i | i
COc1ccc(-[n+]2c(-c3ccccc3)cc(-c3ccc(C)cc3)cc2-c2ccccc2)cc1 | -8.87* | i | 15* | -16.4* | -31.2 | 60.5%* | 78.0%* | 29.5%* | KCNQ1 block val=94.5*;CHO Tl flux=0.44;KCNQ1 ephys val=+;KCNQ2 spec=109.3%*;KCNQ1-KCNE1 inh=163.0%*
COc1cccc(OC)c1CN1CCCC(C(=O)c2cccc(Cl)c2)C1 (stereo unspecified) | i | i | i | i | -10.0 | i | i | i
Cc1ncc(CN2CCCC(C(=O)c3cccc(OC(C)C)c3)C2)s1 (stereo unspecified) | i | i | i | i | -5.5 | i | i | i
COc1cccc(C2CC3C(=O)C=CC2N3Cc2ccccc2)c1 (stereo unspecified) | i | i | i | i | -10.7 | i | i | i
O=C(Nc1ccccc1)N1CCC2(CC1)OCCO2 | i | i | i | i | -4.2 | . | . | .
O=[N+]([O-])c1ccc(-[n+]2c(-c3ccccc3)cc(-c3ccccc3)cc2-c2ccccc2)cc1 | i | i | i | i | -10.3 | . | . | .
Cc1ccc(C[n+]2c(-c3ccc(C)cc3)cc(-c3ccc(C)cc3)cc2-c2ccc(C)cc2)cc1 | -8.73* | 34* | i | -13* | -42.5 | 61.0%* | 81.0%* | 38.5%*
O=P1(c2ccccc2)Nc2ccccc2N1c1ccccc1 (stereo unspecified) | i | . | . | . | . | . | . | .
CSc1ccc(CN2CCN(Cc3ccccc3Cl)CC2)cc1 | i | i | i | i | -10.2 | i | 41.0%* | i
COc1ccc(C(=O)C2CCCN(Cc3ccc(F)cc3F)C2)cc1F (stereo unspecified) | i | i | i | i | -6.3 | i | i | i
COc1ccc(C(=O)C2CCCN(C3CSCCSC3)C2)c(OC)c1 (stereo unspecified) | i | i | i | i | -7.9 | . | . | .
COc1ccc(C(=O)C2CCCN(C3CSCCSC3)C2)c(C)c1 (stereo unspecified) | i | i | i | i | -8.0 | i | i | i
Cc1cccc2c1=NC(=O)/C(=C/c1c(O)[nH]c(=O)[nH]c1=O)C=2 | i | i | i | i | -3.2 | . | . | .
CN1OC[C@@H]2CN[C@H](c3ccccc3Br)C[C@@H]21 | i | . | . | . | . | . | . | .
N#Cc1ncc(N=Cc2ccc(N(CCCl)CCCl)cc2)s1 | i | . | . | . | . | . | . | .
Cc1ccc(C)c(NP(=O)(Oc2ccccc2)Oc2ccccc2)c1 | i | i | i | i | -3.2 | . | . | .
COc1cccc(CNCCc2cccc(F)c2)c1OC | i | i | i | i | -6.0 | . | . | .
C/C(=N\N1CCCCCC1)c1c(O)n(-c2ccc(Cl)cc2)c(=O)[nH]c1=O | i | i | i | i | -8.5 | i | i | i
COc1ccc(OC)c(CN2CCCC(C(=O)c3sccc3C)C2)c1 (stereo unspecified) | i | i | i | i | -12.9 | i | i | i
Cc1ccccc1N1CCN(C2CCCN(C(=O)COc3ccccc3)C2)CC1 (stereo unspecified) | i | i | i | i | -11.8 | i | i | i
Cc1ccc(O)c(C(=O)c2cc(C(=O)NCCC(C)C)c(=O)n(CCC(C)C)c2)c1 | -9.48* | i | 19* | i | -14.2 | . | . | . | KCNQ1 block val=129.5*;CHO Tl flux=0.389;KCNQ1 ephys val=i;KCNQ2 spec=125.7%*;KCNQ1-KCNE1 inh=124.0%*;KCNK3 inh conf=131.7*;KCNK3 noninduced=0.156*

Compound activity from PubChem.
